{"source": "ChEMBL document CHEMBL5303300", "about": "“EUbOPEN Chemogenomics Library - Multiplex” (2023)", "key": {"Fibroblast": {"tested_on": "Fibroblast", "test": "Multiplex assay against human fibroblast", "type": "toxicity, cell-based", "details": "number of replicates 2", "method_in_brief": "(§1)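 At seeding, live cells were stained with Hoechst33342, BioTracker Green Microtubule Cytoskeleton Dye, MitoTracker Red and Annexin V Alexa Fluor 680. After compound addition they were imaged on a CQ1 microscope at 37°C and 5% CO2, and CellPathfinder machine-learning gating sorted them into Hoechst high-intensity objects or normal cells, with normal cells further split into healthy, pyknosed or fragmented nuclei and pyknosed cells into mitotic or apoptotic. Tubulin, mitochondrial-mass and membrane-permeability phenotypes are given as per cents of cells with healthy nuclei.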"}, "U2OS": {"tested_on": "U2OS", "test": "Multiplex assay against U2OS", "type": "toxicity, cell-based", "details": "human, number of replicates 2", "method_in_brief": "as §1"}, "[1]": {"details": "12 h, 1 µM, compound concentration 1 uM"}, "[2]": {"details": "12 h, 10 µM, compound concentration 10 uM"}, "[3]": {"details": "24 h, 1 µM, compound concentration 1 uM"}, "[4]": {"details": "24 h, 10 µM, compound concentration 10 uM"}, "[5]": {"details": "48 h, 1 µM, compound concentration 1 uM"}, "[6]": {"details": "48 h, 10 µM, compound concentration 10 uM"}}, "note": "Several values for one entry are separate records, joined by “and”; a condition that tells them apart may be missing. Equal entries are not always repeated."}
{"smiles": "CN(C)C/C=C/C(=O)Nc1cccc(S(=O)(=O)N2CCC(NC(=O)c3n[nH]cc3NC(=O)c3c(Cl)cc(Cl)cc3Cl)CC2)c1", "values": [{"measurement": "Population Apoptotic (%)", "setting": "Fibroblast; [1]", "result": "51% and 32%"}, {"measurement": "Population Fragmented Nuclei (%)", "setting": "Fibroblast; [1]", "result": "12% and 7%"}, {"measurement": "Population Healthy Nuclei (%)", "setting": "Fibroblast; [1]", "result": "59% and 65%"}, {"measurement": "Population Hoechst High Intensity Objects (%)", "setting": "Fibroblast; [1]", "result": "0% and 1%"}, {"measurement": "Population Membrane Permeable-Phenotype (%)", "setting": "Fibroblast; [1]", "result": "11% and 14%"}, {"measurement": "Population Mitochondria Different-Phenotype (%)", "setting": "Fibroblast; [1]", "result": "1% and 5%"}, {"measurement": "Population Mitotic Cells (%)", "setting": "Fibroblast; [1]", "result": "48% and 67%"}, {"measurement": "Population Normal (%)", "setting": "Fibroblast; [1]", "result": "100% and 98%"}, {"measurement": "Population Pyknosed Nuclei (%)", "setting": "Fibroblast; [1]", "result": "28% and 26%"}, {"measurement": "Population Tubulin-Different-Phenotype (%)", "setting": "Fibroblast; [1]", "result": "45% and 40%"}, {"measurement": "Total Cell Count", "setting": "Fibroblast; [1]", "result": "158 and 185"}, {"measurement": "Population Apoptotic (%)", "setting": "Fibroblast; [2]", "result": "47% and 44%"}, {"measurement": "Population Fragmented Nuclei (%)", "setting": "Fibroblast; [2]", "result": "28% and 26%"}, {"measurement": "Population Healthy Nuclei (%)", "setting": "Fibroblast; [2]", "result": "36% and 40%"}, {"measurement": "Population Hoechst High Intensity Objects (%)", "setting": "Fibroblast; [2]", "result": 0, "unit": "%"}, {"measurement": "Population Membrane Permeable-Phenotype (%)", "setting": "Fibroblast; [2]", "result": "18% and 10%"}, {"measurement": "Population Mitochondria Different-Phenotype (%)", "setting": "Fibroblast; [2]", "result": "4% and 5%"}, {"measurement": "Population Mitotic Cells (%)", "setting": "Fibroblast; [2]", "result": "52% and 55%"}, {"measurement": "Population Normal (%)", "setting": "Fibroblast; [2]", "result": 100, "unit": "%"}, {"measurement": "Population Pyknosed Nuclei (%)", "setting": "Fibroblast; [2]", "result": "34% and 32%"}, {"measurement": "Population Tubulin-Different-Phenotype (%)", "setting": "Fibroblast; [2]", "result": "82% and 72%"}, {"measurement": "Total Cell Count", "setting": "Fibroblast; [2]", "result": "243 and 248"}, {"measurement": "Population Apoptotic (%)", "setting": "Fibroblast; [3]", "result": "74% and 57%"}, {"measurement": "Population Fragmented Nuclei (%)", "setting": "Fibroblast; [3]", "result": "12% and 11%"}, {"measurement": "Population Healthy Nuclei (%)", "setting": "Fibroblast; [3]", "result": "62% and 63%"}, {"measurement": "Population Hoechst High Intensity Objects (%)", "setting": "Fibroblast; [3]", "result": 0, "unit": "%"}, {"measurement": "Population Membrane Permeable-Phenotype (%)", "setting": "Fibroblast; [3]", "result": "12% and 17%"}, {"measurement": "Population Mitochondria Different-Phenotype (%)", "setting": "Fibroblast; [3]", "result": "6% and 3%"}, {"measurement": "Population Mitotic Cells (%)", "setting": "Fibroblast; [3]", "result": "25% and 42%"}, {"measurement": "Population Normal (%)", "setting": "Fibroblast; [3]", "result": 100, "unit": "%"}, {"measurement": "Population Pyknosed Nuclei (%)", "setting": "Fibroblast; [3]", "result": 25, "unit": "%"}, {"measurement": "Population Tubulin-Different-Phenotype (%)", "setting": "Fibroblast; [3]", "result": "52% and 41%"}, {"measurement": "Total Cell Count", "setting": "Fibroblast; [3]", "result": "140 and 177"}, {"measurement": "Population Apoptotic (%)", "setting": "Fibroblast; [4]", "result": "73% and 77%"}, {"measurement": "Population Fragmented Nuclei (%)", "setting": "Fibroblast; [4]", "result": "19% and 21%"}, {"measurement": "Population Healthy Nuclei (%)", "setting": "Fibroblast; [4]", "result": "15% and 20%"}, {"measurement": "Population Hoechst High Intensity Objects (%)", "setting": "Fibroblast; [4]", "result": 0, "unit": "%"}, {"measurement": "Population Membrane Permeable-Phenotype (%)", "setting": "Fibroblast; [4]", "result": "25% and 12%"}, {"measurement": "Population Mitochondria Different-Phenotype (%)", "setting": "Fibroblast; [4]", "result": "25% and 21%"}, {"measurement": "Population Mitotic Cells (%)", "setting": "Fibroblast; [4]", "result": "26% and 22%"}, {"measurement": "Population Normal (%)", "setting": "Fibroblast; [4]", "result": "99% and 100%"}, {"measurement": "Population Pyknosed Nuclei (%)", "setting": "Fibroblast; [4]", "result": "65% and 57%"}, {"measurement": "Population Tubulin-Different-Phenotype (%)", "setting": "Fibroblast; [4]", "result": "80% and 74%"}, {"measurement": "Total Cell Count", "setting": "Fibroblast; [4]", "result": "227 and 226"}, {"measurement": "Population Apoptotic (%)", "setting": "Fibroblast; [5]", "result": "70% and 64%"}, {"measurement": "Population Fragmented Nuclei (%)", "setting": "Fibroblast; [5]", "result": "14% and 12%"}, {"measurement": "Population Healthy Nuclei (%)", "setting": "Fibroblast; [5]", "result": "44% and 50%"}, {"measurement": "Population Hoechst High Intensity Objects (%)", "setting": "Fibroblast; [5]", "result": 0, "unit": "%"}, {"measurement": "Population Membrane Permeable-Phenotype (%)", "setting": "Fibroblast; [5]", "result": 18, "unit": "%"}, {"measurement": "Population Mitotic Cells (%)", "setting": "Fibroblast; [5]", "result": "29% and 35%"}, {"measurement": "Population Normal (%)", "setting": "Fibroblast; [5]", "result": 100, "unit": "%"}, {"measurement": "Population Pyknosed Nuclei (%)", "setting": "Fibroblast; [5]", "result": "40% and 37%"}, {"measurement": "Population Tubulin-Different-Phenotype (%)", "setting": "Fibroblast; [5]", "result": "39% and 51%"}, {"measurement": "Total Cell Count", "setting": "Fibroblast; [5]", "result": "166 and 150"}, {"measurement": "Population Apoptotic (%)", "setting": "Fibroblast; [6]", "result": "91% and 94%"}, {"measurement": "Population Fragmented Nuclei (%)", "setting": "Fibroblast; [6]", "result": "16% and 12%"}, {"measurement": "Population Healthy Nuclei (%)", "setting": "Fibroblast; [6]", "result": "5% and 6%"}, {"measurement": "Population Hoechst High Intensity Objects (%)", "setting": "Fibroblast; [6]", "result": "1% and 0%"}, {"measurement": "Population Membrane Permeable-Phenotype (%)", "setting": "Fibroblast; [6]", "result": "80% and 66%"}, {"measurement": "Population Mitochondria Different-Phenotype (%)", "setting": "Fibroblast; [6]", "result": "10% and 0%"}, {"measurement": "Population Mitotic Cells (%)", "setting": "Fibroblast; [6]", "result": "8% and 5%"}, {"measurement": "Population Normal (%)", "setting": "Fibroblast; [6]", "result": "98% and 99%"}, {"measurement": "Population Pyknosed Nuclei (%)", "setting": "Fibroblast; [6]", "result": "77% and 80%"}, {"measurement": "Population Tubulin-Different-Phenotype (%)", "setting": "Fibroblast; [6]", "result": "70% and 66%"}, {"measurement": "Total Cell Count", "setting": "Fibroblast; [6]", "result": "191 and 189"}, {"measurement": "Population Apoptotic (%)", "setting": "U2OS; [1]", "result": "78% and 85%"}, {"measurement": "Population Fragmented Nuclei (%)", "setting": "U2OS; [1]", "result": "15% and 10%"}, {"measurement": "Population Healthy Nuclei (%)", "setting": "U2OS; [1]", "result": "50% and 56%"}, {"measurement": "Population Hoechst High Intensity Objects (%)", "setting": "U2OS; [1]", "result": 0, "unit": "%"}, {"measurement": "Population Membrane Permeable-Phenotype (%)", "setting": "U2OS; [1]", "result": "15% and 7%"}, {"measurement": "Population Mitotic Cells (%)", "setting": "U2OS; [1]", "result": "21% and 14%"}, {"measurement": "Population Normal (%)", "setting": "U2OS; [1]", "result": "100% and 99%"}, {"measurement": "Population Pyknosed Nuclei (%)", "setting": "U2OS; [1]", "result": "35% and 33%"}, {"measurement": "Population Tubulin-Different-Phenotype (%)", "setting": "U2OS; [1]", "result": "65% and 50%"}, {"measurement": "Population Apoptotic (%)", "setting": "U2OS; [2]", "result": "80% and 82%"}, {"measurement": "Population Fragmented Nuclei (%)", "setting": "U2OS; [2]", "result": "8% and 13%"}, {"measurement": "Population Healthy Nuclei (%)", "setting": "U2OS; [2]", "result": "15% and 11%"}, {"measurement": "Population Hoechst High Intensity Objects (%)", "setting": "U2OS; [2]", "result": 0, "unit": "%"}, {"measurement": "Population Membrane Permeable-Phenotype (%)", "setting": "U2OS; [2]", "result": "80% and 83%"}, {"measurement": "Population Mitochondria Different-Phenotype (%)", "setting": "U2OS; [2]", "result": "45% and 66%"}, {"measurement": "Population Mitotic Cells (%)", "setting": "U2OS; [2]", "result": "19% and 17%"}, {"measurement": "Population Normal (%)", "setting": "U2OS; [2]", "result": "99% and 100%"}, {"measurement": "Population Pyknosed Nuclei (%)", "setting": "U2OS; [2]", "result": "76% and 75%"}, {"measurement": "Population Tubulin-Different-Phenotype (%)", "setting": "U2OS; [2]", "result": "100% and 83%"}, {"measurement": "Population Apoptotic (%)", "setting": "U2OS; [3]", "result": "65% and 93%"}, {"measurement": "Population Fragmented Nuclei (%)", "setting": "U2OS; [3]", "result": "25% and 9%"}, {"measurement": "Population Healthy Nuclei (%)", "setting": "U2OS; [3]", "result": "29% and 40%"}, {"measurement": "Population Hoechst High Intensity Objects (%)", "setting": "U2OS; [3]", "result": 0, "unit": "%"}, {"measurement": "Population Membrane Permeable-Phenotype (%)", "setting": "U2OS; [3]", "result": "6% and 13%"}, {"measurement": "Population Mitochondria Different-Phenotype (%)", "setting": "U2OS; [3]", "result": "13% and 20%"}, {"measurement": "Population Normal (%)", "setting": "U2OS; [3]", "result": 100, "unit": "%"}, {"measurement": "Population Pyknosed Nuclei (%)", "setting": "U2OS; [3]", "result": "45% and 50%"}]}
